In PMC2193166 (The Journal of Experimental Medicine, 2000):
No end group written: not given here. *: point of attachment. 125I = [125I]*

Columns and labels:
human PMNs = experiment: Human PMN chemotaxis, 48-well microchamber; assay type: cell-based
In short: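 Freshly isolated human PMNs were preincubated with vehicle or test compound (10 nM) for 30 min at 37°C and loaded at 5 × 10^4/well into the upper wells of a 48-well chamber fitted with an uncoated 5-μm polycarbonate membrane. The lower wells held peptide (1 nM), test compound, or vehicle (RPMI, 0.1% ethanol). After 60 min at 37°C, migrated cells were Diff-Quik stained and counted by light microscopy. Migration index was chemoattractant over vehicle; three donors.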

PMNs = experiment: Direct binding of ^125I-labeled MHC binding peptide with PMNs; set-up: species or system human; conditions: n = 3, data not shown
ALXR = target: T1, ALXR (Homo sapiens, UniProt P25090); conditions: cited from earlier work
T1 sequence (P25090 1-351): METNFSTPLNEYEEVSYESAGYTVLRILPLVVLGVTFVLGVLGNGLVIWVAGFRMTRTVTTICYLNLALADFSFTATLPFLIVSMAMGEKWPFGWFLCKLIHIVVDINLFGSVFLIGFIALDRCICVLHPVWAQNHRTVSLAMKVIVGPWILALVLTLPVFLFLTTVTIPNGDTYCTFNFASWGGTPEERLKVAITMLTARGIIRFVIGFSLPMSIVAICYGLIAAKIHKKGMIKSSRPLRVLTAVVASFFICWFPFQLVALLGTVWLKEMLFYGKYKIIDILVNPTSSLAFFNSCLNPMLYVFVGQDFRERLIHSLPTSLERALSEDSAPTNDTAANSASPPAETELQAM

B/A254 = B/A254 (Homo sapiens, UniProt P25090+Q15722); experiment: ^3H-LTB4 binding, B/A254-transfected HEK293 cells

## ^125I-labeled peptide: MHC binding peptide iodinated at the Tyr residue (MY(125I)FINILTL)
Human PMNs
  PMN chemotaxis (in words): did not promote PMN chemotaxis
PMNs
  specific binding to PMNs: nor did it show specific binding

## serum amyloid protein A [SAA]
ALXR
  concentration required to evoke responses: micromolar

## CCCCC/C=C\C[C@@H](O)/C=C/C=C\C=C\[C@@H](O)CCCC(=O)O [^3H-LTB4, [5,6,8,9,11,12, 14,15-^3H]-LTB4]
B/A254
  specific ^3H-LTB4 binding (in words): failed to specifically bind
